Laboratory results reported in ChEMBL document CHEMBL1141375, “Synthesis and cell-based activity of a potent and selective protein tyrosine phosphatase 1B inhibitor prodrug” (J Med Chem, 2007).

Tests used:
Format in all cases: functional, cell-based
[1] = target: Insulin receptor (Homo sapiens) (UniProt P06213); test: Increase in insulin-induced IRbeta phosphorylation in human HepG2 cells after 1 hr at 20 nM
Summary of the method: (§1)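 HepG2 (MEM, 2 mM L-glutamine, 1 mM pyruvate, 10% FBS, 5% CO2) grown to 60-80% confluence, serum-starved 5 h, exposed 1 h to prodrug (0, 5, 20, 100 nM), then 100 nM insulin or none for 5 min. Lysates run on SDS-PAGE, blotted with anti-phospho-IRβ (pY1162/1163) and anti-phospho-ERK1/2, β-actin loading control; bands quantified densitometrically as fold over insulin-only.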

[2] = target: Insulin receptor (Homo sapiens) (UniProt P06213); test: Increase in insulin-induced ERK phosphorylation in human HepG2 cells after 1 hr at 20 nM; summary of the method: as §1
[3] = target: Insulin receptor (Homo sapiens) (UniProt P06213); test: Increase in insulin-induced IRbeta phosphorylation in human HepG2 cells after 1 hr at 100 nM; summary of the method: as §1
[4] = target: Insulin receptor (Homo sapiens) (UniProt P06213); test: Increase in insulin-induced ERK phosphorylation in human HepG2 cells after 1 hr at 100 nM; summary of the method: as §1
[5] = target: Insulin receptor (Homo sapiens) (UniProt P06213); test: Increase in insulin-induced IRbeta phosphorylation in HepG2 cells after 5 mins at 20 nM
Summary of the method: (§2)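 Time course in subconfluent HepG2 cells. Preincubation with 20 nM prodrug for various periods (5, 20, 60 min), then 5 min with or without 100 nM insulin. Lysates resolved by SDS-PAGE, transferred to nitrocellulose and probed for phospho-IRβ and phospho-ERK1/2. Result expressed as increase in insulin-induced phosphorylation.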

[6] = target: Insulin receptor (Homo sapiens) (UniProt P06213); test: Increase in insulin-induced IRbeta phosphorylation in HepG2 cells after 20 mins at 20 nM; summary of the method: as §2
[7] = target: Insulin receptor (Homo sapiens) (UniProt P06213); test: Increase in insulin-induced IRbeta phosphorylation in HepG2 cells after 60 mins at 20 nM; summary of the method: as §2
[8] = target: Insulin receptor (Homo sapiens) (UniProt P06213); test: Increase in insulin-induced ERK phosphorylation in HepG2 cells after 20 mins at 20 nM
[9] = target: Insulin receptor (Homo sapiens) (UniProt P06213); test: Increase in insulin-induced ERK phosphorylation in HepG2 cells after 60 mins at 20 nM; summary of the method: as §2
[10] = target: Insulin receptor (Homo sapiens) (UniProt P06213); test: Increase in insulin-induced IRbeta phosphorylation in HepG2 cells after 2 hrs at 20 nM

Chain of Insulin receptor (Homo sapiens) (P06213 28-758 limits assumed): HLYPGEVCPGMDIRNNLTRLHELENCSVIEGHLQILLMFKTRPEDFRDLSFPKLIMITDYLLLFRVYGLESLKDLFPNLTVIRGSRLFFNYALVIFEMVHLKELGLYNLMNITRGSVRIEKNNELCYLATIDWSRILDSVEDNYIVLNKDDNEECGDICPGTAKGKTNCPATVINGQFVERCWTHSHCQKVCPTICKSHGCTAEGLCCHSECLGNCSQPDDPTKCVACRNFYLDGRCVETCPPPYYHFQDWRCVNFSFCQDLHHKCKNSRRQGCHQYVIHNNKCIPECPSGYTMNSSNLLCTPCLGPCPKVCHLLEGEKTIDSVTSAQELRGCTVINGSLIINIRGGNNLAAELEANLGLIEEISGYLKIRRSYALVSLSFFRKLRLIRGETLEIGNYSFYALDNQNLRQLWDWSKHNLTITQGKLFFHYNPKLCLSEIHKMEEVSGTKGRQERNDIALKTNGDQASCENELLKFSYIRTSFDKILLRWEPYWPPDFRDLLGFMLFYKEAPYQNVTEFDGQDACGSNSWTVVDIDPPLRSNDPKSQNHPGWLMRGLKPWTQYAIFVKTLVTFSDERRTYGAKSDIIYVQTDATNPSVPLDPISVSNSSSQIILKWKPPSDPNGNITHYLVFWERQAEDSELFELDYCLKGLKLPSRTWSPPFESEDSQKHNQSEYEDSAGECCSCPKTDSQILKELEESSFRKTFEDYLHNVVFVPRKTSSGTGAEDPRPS
Chain of Insulin receptor (Homo sapiens) (P06213 763-1382 limits assumed): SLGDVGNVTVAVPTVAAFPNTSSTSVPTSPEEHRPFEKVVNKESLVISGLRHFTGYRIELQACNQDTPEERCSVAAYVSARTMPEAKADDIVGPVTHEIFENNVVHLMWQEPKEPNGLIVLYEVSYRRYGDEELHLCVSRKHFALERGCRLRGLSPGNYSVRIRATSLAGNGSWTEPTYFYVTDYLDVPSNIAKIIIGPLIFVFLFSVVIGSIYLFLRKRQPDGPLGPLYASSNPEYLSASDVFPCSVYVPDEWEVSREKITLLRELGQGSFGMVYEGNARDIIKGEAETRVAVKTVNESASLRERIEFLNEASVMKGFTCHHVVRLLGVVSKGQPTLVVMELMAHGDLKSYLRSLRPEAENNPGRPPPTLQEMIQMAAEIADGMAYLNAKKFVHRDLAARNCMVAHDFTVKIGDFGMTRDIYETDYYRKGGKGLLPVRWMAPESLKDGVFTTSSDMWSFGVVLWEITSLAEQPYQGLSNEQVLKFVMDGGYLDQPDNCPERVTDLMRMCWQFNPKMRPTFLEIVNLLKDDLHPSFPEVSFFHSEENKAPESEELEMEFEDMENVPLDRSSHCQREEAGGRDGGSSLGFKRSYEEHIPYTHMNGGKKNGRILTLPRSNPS

Activity [1]: 1.9
Activity [2]: 1.3
Activity [3]: 2.1
Activity [4]: 1.6
Activity [5]: 35%
Activity [6]: 1.7
Activity [7]: 2
Activity [8]: 25%
Activity [9]: 50%
Activity [10]: 2.1
Compound: CN(CCCCCl)P(=O)(OCc1ccc([N+](=O)[O-])o1)C(F)(F)c1ccc(CC(=O)N[C@@H](CC(=O)O)C(=O)N[C@@H](Cc2ccc(C(F)(F)P(=O)(OCc3ccc([N+](=O)[O-])o3)N(C)CCCCCl)cc2)C(N)=O)cc1 (stereo not given in full)
